In ChEMBL document CHEMBL1154475, “1,3,4-Oxadiazole/thiadiazole and 1,2,4-triazole derivatives of biphenyl-4-yloxy acetic acid: synthesis and preliminary evaluation of biological properties” (Eur J Med Chem, 2008):

These compounds were tested on Rattus norvegicus (assay: Antiinflammatory activity in Wistar rat assessed as inhibition of carrageenan-induced paw edema administered orally at equimolar oral dose relative to 10 mg/kg flurbiprofen measured after 3 hrs of carrageenan challenge). Conditions: not given.
Assay type: functional
In short: (§1)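 Adult Wistar rats of either sex, 150–200 g, n=6 per group, fasted 24 h with water allowed. Dosed orally in 0.5% CMC 1 h before 0.1 ml of 1% carrageenan in saline was injected subplantar into the right hind paw. Paw volume was read by plethysmometer at baseline, 3 h and 4 h. % inhibition = (Vc − Vt)/Vc × 100. ANOVA with Dunnett's test.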

SMILES	inhibition in vivo [%]
Clc1ccc(Nc2nnc(COc3ccc(-c4ccccc4)cc3)s2)cc1	52.3
Fc1ccc(Nc2nnc(COc3ccc(-c4ccccc4)cc3)s2)cc1	27.3
CCCCNc1nnc(COc2ccc(-c3ccccc3)cc2)s1	27.3
CC(C)Cc1ccc(C(C)c2nnc(COc3ccc(-c4ccccc4)cc3)o2)cc1 (configuration not stated)	77.3
CCCCNc1nnc(COc2ccc(-c3ccccc3)cc2)o1	15.9
Fc1ccc(-n2c(S)nnc2COc2ccc(-c3ccccc3)cc2)cc1	75
Clc1ccc(OCc2nnc(COc3ccc(-c4ccccc4)cc3)o2)c(Cl)c1	29.5
Brc1ccc(Nc2nnc(COc3ccc(-c4ccccc4)cc3)s2)cc1	63.6
Cc1ccccc1Nc1nnc(COc2ccc(-c3ccccc3)cc2)s1	25
Clc1ccc(-c2nnc(COc3ccc(-c4ccccc4)cc3)o2)cc1	75
Clc1ccc(-c2nnc(COc3ccc(-c4ccccc4)cc3)o2)c(Cl)c1	56.1
c1ccc(-c2ccc(OCc3nnc(-c4ccccc4)o3)cc2)cc1	18.2
Sc1nnc(COc2ccc(-c3ccccc3)cc2)n1-c1ccc(Br)cc1	31.8
Cc1ccccc1-n1c(S)nnc1COc1ccc(-c2ccccc2)cc1	56.8
Fc1ccc(Nc2nnc(COc3ccc(-c4ccccc4)cc3)o2)cc1	52.3
CCCCn1c(S)nnc1COc1ccc(-c2ccccc2)cc1	75
Cc1ccc(Nc2nnc(COc3ccc(-c4ccccc4)cc3)s2)c(C)c1	56.8
COc1ccc2cc(C(C)c3nnc(COc4ccc(-c5ccccc5)cc4)o3)ccc2c1 (configuration not stated)	25
Cc1ccc(-n2c(S)nnc2COc2ccc(-c3ccccc3)cc2)c(C)c1	54.5
Sc1nnc(COc2ccc(-c3ccccc3)cc2)n1-c1ccc(Cl)cc1	15.9
CC(C(=O)O)c1ccc(-c2ccccc2)c(F)c1 (configuration not stated) [FLURBIPROFEN]	75
Clc1ccccc1-c1nnc(COc2ccc(-c3ccccc3)cc2)o1	59.1

Each compound was assayed on Rattus norvegicus (assay: Hepatotoxicity in po dosed Wistar albino rat assessed as total albumin content administered at equimolar oral dose relative to 10 mg/kg flurbiprofen after 15 days). Conditions: in vivo, 360 h.
Assay type: toxicity, organism-based
Design: dose 10 mg/kg, route oral
In short: (§2)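 Wistar albino rats of either sex, 150–200 g, n=6 per group, given oral doses in 0.5% w/v CMC once daily for 15 days; controls received vehicle. Retro-orbital blood was clotted 45 min at room temperature and serum separated by centrifugation at 2500 rpm for 15 min for the biochemical assays. ANOVA with Dunnett's test against control.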

SMILES	Activity [g/dL]
CC(C)Cc1ccc(C(C)c2nnc(COc3ccc(-c4ccccc4)cc3)o2)cc1 (configuration not stated)	1.72
CCCCn1c(S)nnc1COc1ccc(-c2ccccc2)cc1	0.71

What follows are compounds tested on Rattus norvegicus (assay: Antiinflammatory activity in Wistar rat assessed as inhibition of carrageenan-induced paw edema administered orally at equimolar oral dose relative to 10 mg/kg flurbiprofen measured after 4 hrs of carrageenan challenge). Conditions: not given.
Assay type: functional
In short: as §1

SMILES	inhibition in vivo [%]
Clc1ccc(Nc2nnc(COc3ccc(-c4ccccc4)cc3)s2)cc1	54.5
Fc1ccc(Nc2nnc(COc3ccc(-c4ccccc4)cc3)s2)cc1	29.5
CCCCNc1nnc(COc2ccc(-c3ccccc3)cc2)s1	27.3
CC(C)Cc1ccc(C(C)c2nnc(COc3ccc(-c4ccccc4)cc3)o2)cc1 (configuration not stated)	79.5
CCCCNc1nnc(COc2ccc(-c3ccccc3)cc2)o1	15.9
Fc1ccc(-n2c(S)nnc2COc2ccc(-c3ccccc3)cc2)cc1	79.5
Clc1ccc(OCc2nnc(COc3ccc(-c4ccccc4)cc3)o2)c(Cl)c1	29.5
Brc1ccc(Nc2nnc(COc3ccc(-c4ccccc4)cc3)s2)cc1	63.6
Cc1ccccc1Nc1nnc(COc2ccc(-c3ccccc3)cc2)s1	29.5
Clc1ccc(-c2nnc(COc3ccc(-c4ccccc4)cc3)o2)cc1	77.3
Clc1ccc(-c2nnc(COc3ccc(-c4ccccc4)cc3)o2)c(Cl)c1	57.6
c1ccc(-c2ccc(OCc3nnc(-c4ccccc4)o3)cc2)cc1	18.2
Sc1nnc(COc2ccc(-c3ccccc3)cc2)n1-c1ccc(Br)cc1	31.8
Cc1ccccc1-n1c(S)nnc1COc1ccc(-c2ccccc2)cc1	59.1
Fc1ccc(Nc2nnc(COc3ccc(-c4ccccc4)cc3)o2)cc1	52.3
CCCCn1c(S)nnc1COc1ccc(-c2ccccc2)cc1	81.8
Cc1ccc(Nc2nnc(COc3ccc(-c4ccccc4)cc3)s2)c(C)c1	56.8
COc1ccc2cc(C(C)c3nnc(COc4ccc(-c5ccccc5)cc4)o3)ccc2c1 (configuration not stated)	25
Cc1ccc(-n2c(S)nnc2COc2ccc(-c3ccccc3)cc2)c(C)c1	54.5
Sc1nnc(COc2ccc(-c3ccccc3)cc2)n1-c1ccc(Cl)cc1	18.2
CC(C(=O)O)c1ccc(-c2ccccc2)c(F)c1 (configuration not stated) [FLURBIPROFEN]	79.5
Clc1ccccc1-c1nnc(COc2ccc(-c3ccccc3)cc2)o1	63.6

The compounds below were run on Rattus norvegicus (assay: Hepatotoxicity in po dosed Wistar albino rat assessed as serum glutamate oxaloacetate transaminase activity administered at equimolar oral dose relative to 10 mg/kg flurbiprofen after 15 days). Conditions: in vivo, 360 h.
Assay type: toxicity, organism-based
Design: dose 10 mg/kg, route oral
In short: as §2

SMILES	Activity [U/ml]
CC(C)Cc1ccc(C(C)c2nnc(COc3ccc(-c4ccccc4)cc3)o2)cc1 (configuration not stated)	141.09
CCCCn1c(S)nnc1COc1ccc(-c2ccccc2)cc1	138

These compounds were tested on Mus musculus (assay: Analgesic activity in Swiss albino mouse assessed as inhibition of tail withdrawal administered orally at equimolar oral dose relative to 10 mg/kg flurbiprofen after 4 hrs). Conditions: not given.
Assay type: functional
In short: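 Tail immersion in Swiss albino mice of either sex, 25–30 g, n=6 per group, dosed orally as a suspension in 0.5% w/v CMC. The lower 5 cm of the tail was dipped in water held at 55 ± 0.5 °C. Reaction time (s) to tail withdrawal was recorded before dosing and 4 h after, with a 10 s cut-off.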

SMILES	inhibition in vivo [%]
CC(C)Cc1ccc(C(C)c2nnc(COc3ccc(-c4ccccc4)cc3)o2)cc1 (configuration not stated)	72.8
Fc1ccc(-n2c(S)nnc2COc2ccc(-c3ccccc3)cc2)cc1	30.5
Clc1ccc(-c2nnc(COc3ccc(-c4ccccc4)cc3)o2)cc1	16.9
CCCCn1c(S)nnc1COc1ccc(-c2ccccc2)cc1	58.2
CC(C(=O)O)c1ccc(-c2ccccc2)c(F)c1 (configuration not stated) [FLURBIPROFEN]	69.5

The compounds below were run on Rattus norvegicus (assay: Hepatotoxicity in po dosed Wistar albino rat assessed as total protein content administered at equimolar oral dose relative to 10 mg/kg flurbiprofen after 15 days). Conditions: in vivo, 360 h.
Assay type: toxicity, organism-based
Design: dose 10 mg/kg, route oral
In short: as §2

SMILES	Activity [g/dL]
CC(C)Cc1ccc(C(C)c2nnc(COc3ccc(-c4ccccc4)cc3)o2)cc1 (configuration not stated)	1.92
CCCCn1c(S)nnc1COc1ccc(-c2ccccc2)cc1	1.82

Each compound was assayed on Rattus norvegicus (assay: Gastrointestinal toxicity in rat assessed as gastric mucosal damage severity index administered at equimolar oral dose relative to 30 mg/kg flurbiprofen). Conditions: in vivo.
Assay type: organism-based, Gastric mucosa
Design: dose 30 mg/kg, route oral
In short: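 Wistar rats, n=6 per group, food withdrawn 24 h before oral dosing in 0.5% CMC, then given normal diet for 17 h before sacrifice. Stomachs were opened along the greater curvature and scored under a magnifier (0.5 redness to 3.0 for >5 ulcers). Severity index = mean treated score minus mean control score.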

SMILES	UI
CC(C)Cc1ccc(C(C)c2nnc(COc3ccc(-c4ccccc4)cc3)o2)cc1 (configuration not stated)	0.75
Fc1ccc(-n2c(S)nnc2COc2ccc(-c3ccccc3)cc2)cc1	0.833
Clc1ccc(-c2nnc(COc3ccc(-c4ccccc4)cc3)o2)cc1	1
CCCCn1c(S)nnc1COc1ccc(-c2ccccc2)cc1	0.666
CC(C(=O)O)c1ccc(-c2ccccc2)c(F)c1 (configuration not stated) [FLURBIPROFEN]	1.666

What follows are compounds tested on Rattus norvegicus (assay: Hepatotoxicity in po dosed Wistar albino rat assessed as serum glutamate pyruvate transaminase activity administered at equimolar oral dose relative to 10 mg/kg flurbiprofen after 15 days). Conditions: in vivo, 360 h.
Assay type: toxicity, organism-based
Design: dose 10 mg/kg, route oral
In short: as §2

SMILES	Activity [U/ml]
CC(C)Cc1ccc(C(C)c2nnc(COc3ccc(-c4ccccc4)cc3)o2)cc1 (configuration not stated)	29.17
CCCCn1c(S)nnc1COc1ccc(-c2ccccc2)cc1	22.67

Species on record: Rattus norvegicus
Assay: Inhibition of lipid peroxidation in rat assessed as malondialdehyde level per 100 mg of tissue
Assay type: functional, organism-based
Conditions: not given
In short: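 Gastric mucosa taken from the ulcerogenicity rats was scraped, weighed (100 mg) and homogenized in ice-cold 1.15% KCl. SDS, acetate buffer pH 3.5 and 0.8% TBA were added and the mixture heated at 95 °C for 60 min. It was extracted with n-butanol:pyridine (15:1), centrifuged, and the organic layer read at 532 nm. Results given as nmol MDA/100 mg tissue (ε 1.56 × 10⁵ cm⁻¹ M⁻¹).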

SMILES	Activity [nmol]
CC(C)Cc1ccc(C(C)c2nnc(COc3ccc(-c4ccccc4)cc3)o2)cc1 (configuration not stated)	5.28
Fc1ccc(-n2c(S)nnc2COc2ccc(-c3ccccc3)cc2)cc1	5.34
Clc1ccc(-c2nnc(COc3ccc(-c4ccccc4)cc3)o2)cc1	5.88
CCCCn1c(S)nnc1COc1ccc(-c2ccccc2)cc1	5.19
CC(C(=O)O)c1ccc(-c2ccccc2)c(F)c1 (configuration not stated) [FLURBIPROFEN]	7.51
